According to ChEMBL document CHEMBL4020814, “Synthesis, Binding Mode, and Antihyperglycemic Activity of Potent and Selective (5-Imidazol-2-yl-4-phenylpyrimidin-2-yl)[2-(2-pyridylamino)ethyl]amine Inhibitors of Glycogen Synthase Kinase 3” (J Med Chem, 2017):
Calls of active or inactive are those of the source. The rule behind the calls is not given here.

Tests used:
[1] = biological target: Insulin-like growth factor 1 receptor (Homo sapiens, UniProt P08069)
[2] = biological target: T1, Serine/threonine-protein kinase Chk1 (Homo sapiens, UniProt O14757); assay: Inhibition of human CHK1 using biotin-CDC25 peptide substrate after 1 hr by scintillation counting method
T1 sequence (O14757 whole entry): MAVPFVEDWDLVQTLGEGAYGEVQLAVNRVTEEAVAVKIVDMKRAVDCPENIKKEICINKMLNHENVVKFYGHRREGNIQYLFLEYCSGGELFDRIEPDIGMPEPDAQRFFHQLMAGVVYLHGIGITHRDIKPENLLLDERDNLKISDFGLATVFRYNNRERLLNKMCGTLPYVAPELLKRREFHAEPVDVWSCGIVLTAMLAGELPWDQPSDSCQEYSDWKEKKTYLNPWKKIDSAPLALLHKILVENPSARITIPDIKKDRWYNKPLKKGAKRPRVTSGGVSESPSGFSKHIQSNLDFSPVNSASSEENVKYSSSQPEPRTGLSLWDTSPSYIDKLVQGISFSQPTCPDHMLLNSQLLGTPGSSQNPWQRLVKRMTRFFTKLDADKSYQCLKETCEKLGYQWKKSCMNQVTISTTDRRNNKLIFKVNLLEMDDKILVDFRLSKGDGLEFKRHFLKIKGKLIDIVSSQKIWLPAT

[3] = biological target: Glycogen synthase kinase-3 alpha (Homo sapiens, UniProt P49840); assay: Inhibition of human GSK3alpha using biotin-CREB peptide substrate after 1 hr by scintillation counting method
[4] = Inhibition of human DNA-dependent protein kinase using PI as substrate after 1 hr by scintillation counting method
[5] = Inhibition of human GSK3 using biotin-CREB peptide substrate after 1 hr by scintillation counting method
[6] = Inhibition of human phosphatidylinositol (PI) 3-kinase using PI as substrate after 1 hr by scintillation counting method
[7] = biological target: Cyclin-dependent kinase 1 (Homo sapiens, UniProt P06493); assay: Inhibition of human CDC2 using biotin histone H1 peptide substrate after 1 hr by scintillation counting method
[8] = biological target: Vascular endothelial growth factor receptor 2 (Homo sapiens, UniProt P35968)
Angiopoietin-1 receptor = Angiopoietin-1 receptor (Homo sapiens, UniProt Q02763)
[9] = biological target: Casein kinase I isoform epsilon (Homo sapiens, UniProt P49674); assay: Inhibition of human CK1epsilon using biotin peptide substrate after 1 hr by scintillation counting method
[10] = Plasma concentration in diabetic db/db mouse at 30 mg/kg administered at 4.5 and 0.5 hrs prior to oral glucose challenge measured 20 mins post second dose
[11] = biological target: Fibroblast growth factor receptor 1 (Homo sapiens, UniProt P11362)
Insulin receptor = Insulin receptor (Homo sapiens, UniProt P06213); assay: Inhibition of human insulin receptor tyrosine kinase after 1 hr by scintillation counting method
[12] = Inhibition of GSK3 expressed in CHO-IR cells expressing human insulin receptor assessed as glycogen synthase activation after 30 mins by filter paper assay; assay type: cell-based, Cavia porcellus
[13] = biological target: Mitogen-activated protein kinase 1 (Homo sapiens, UniProt P28482); assay: Inhibition of human ERK2 using myelin basic protein substrate after 1 hr by scintillation counting method
[14] = biological target: RAC-alpha serine/threonine-protein kinase (Homo sapiens, UniProt P31749); assay: Inhibition of human AKT1/PKB using phospho-AKT peptide substrate after 1 hr by scintillation counting method
[15] = biological target: Glycogen synthase kinase-3 beta (Homo sapiens, UniProt P49841); assay: Inhibition of human GSK3beta using biotin-CREB peptide substrate after 1 hr by scintillation counting method
[16] = Inhibition of GSK3 in Sprague-Dawley rat primary hepatocytes assessed as assessed as glycogen synthase activation after 30 mins
[17] = biological target: Vascular endothelial growth factor receptor 1 (Homo sapiens, UniProt P17948)
Rattus norvegicus [18] = assay: Antidiabetic activity in diabetic ZDF fa/fa rat assessed as reduction in plasma glucose AUC at 8 mg/kg administered 4.5 and 0.5 hrs prior to oral glucose challenge by oral glucose tolerance test; assay type: functional; parameters: scale not given: the % may be the effect or the level left
Procedure, shortened: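 Obese 10-week-old ZDF (fa/fa) rats, n = 8/group, fasted overnight, given 8 mg/kg orally at 4.5 and 0.5 h before oral glucose challenge. Efficacy is the percent reduction in plasma glucose AUC versus untreated animals. Formulations were 15% captisol, 1% CMC or water with pH adjusted.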

[19] = Stability in rat liver microsomes assessed as half life; assay type: ADME, microsome
[20] = Stability in dog liver microsomes assessed as half life; assay type: ADME, Canis lupus familiaris, microsome
[21] = biological target: T2, 3-phosphoinositide-dependent protein kinase 1 (Homo sapiens, UniProt O15530); assay: Inhibition of human PDK1 using unactivated AKT substrate in presence of COPC, DOPS and PIP3 activators after 1 hr by scintillation counting method
T2 sequence (O15530 whole entry): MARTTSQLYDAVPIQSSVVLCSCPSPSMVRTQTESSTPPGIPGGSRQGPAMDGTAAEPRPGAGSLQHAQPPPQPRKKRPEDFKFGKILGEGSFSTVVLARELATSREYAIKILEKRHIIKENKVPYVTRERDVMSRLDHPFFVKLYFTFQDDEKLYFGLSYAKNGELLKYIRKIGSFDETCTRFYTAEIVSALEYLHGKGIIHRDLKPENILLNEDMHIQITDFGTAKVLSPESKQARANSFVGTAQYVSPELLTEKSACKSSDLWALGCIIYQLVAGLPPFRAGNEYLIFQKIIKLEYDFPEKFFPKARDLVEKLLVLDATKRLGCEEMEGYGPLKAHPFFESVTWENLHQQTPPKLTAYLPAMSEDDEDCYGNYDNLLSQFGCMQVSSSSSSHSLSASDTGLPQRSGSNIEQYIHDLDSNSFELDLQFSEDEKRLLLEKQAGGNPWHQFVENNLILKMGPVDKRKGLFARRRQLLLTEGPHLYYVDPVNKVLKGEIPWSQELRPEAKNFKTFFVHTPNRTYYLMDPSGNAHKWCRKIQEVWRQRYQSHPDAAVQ
Procedure, shortened: (§1)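 Kinase buffer: 50 mmol/L Tris-HCl pH 7.5, 10 mmol/L MgCl2, 1 mmol/L EGTA, 1 mmol/L DTT, 25 mmol/L β-glycerophosphate, 1 mmol/L NaF, 0.01% BSA. It contained kinase, peptide substrate and activators. Compound was added in DMSO with 1 μmol/L final ATP. PKC-ζ, AMPK and pdk1 were commercial enzymes.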

[22] = Oral bioavailability in diabetic ZDF fa/fa rat at 8 mg/kg administered 4.5 and 0.5 hrs prior to oral glucose challenge; assay type: ADME, organism-based; conditions: in vivo
[23] = biological target: T3, Protein kinase C zeta type (Homo sapiens, UniProt Q05513); assay: Inhibition of human PKCzeta using biotin-PKC-86 peptide substrate after 30 mins in the presence of phosphatidylserine and diacylglycerol activators by scintillation counting
T3 sequence (Q05513 whole entry): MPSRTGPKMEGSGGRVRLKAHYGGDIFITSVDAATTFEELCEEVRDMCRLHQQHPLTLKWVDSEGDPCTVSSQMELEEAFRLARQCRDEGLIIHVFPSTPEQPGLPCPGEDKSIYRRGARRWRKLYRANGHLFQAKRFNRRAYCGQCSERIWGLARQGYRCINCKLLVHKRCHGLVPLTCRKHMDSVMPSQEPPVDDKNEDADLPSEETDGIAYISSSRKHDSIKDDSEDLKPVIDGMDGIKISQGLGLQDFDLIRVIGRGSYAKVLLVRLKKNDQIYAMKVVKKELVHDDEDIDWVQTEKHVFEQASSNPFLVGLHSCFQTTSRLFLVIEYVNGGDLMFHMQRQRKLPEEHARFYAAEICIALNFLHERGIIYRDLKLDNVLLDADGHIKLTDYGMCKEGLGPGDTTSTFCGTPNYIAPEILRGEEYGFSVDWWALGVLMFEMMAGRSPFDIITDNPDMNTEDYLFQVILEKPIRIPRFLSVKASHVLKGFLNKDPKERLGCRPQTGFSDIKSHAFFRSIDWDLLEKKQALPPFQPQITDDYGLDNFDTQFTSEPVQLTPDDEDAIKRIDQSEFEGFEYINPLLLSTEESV
Procedure, shortened: as §1

[24] = Half life in diabetic ZDF fa/fa rat at 8 mg/kg administered 4.5 and 0.5 hrs prior to oral glucose challenge; assay type: ADME, organism-based; conditions: in vivo
[25] = Inhibition of rat AMP kinase using SAMS peptide substrate in the presence of AMP after 1 hr by scintillation counting method
Procedure, shortened: as §1

Mus musculus [26] = assay: Antiobesity activity in diabetic […] mouse assessed as improvement in glucose tolerance administered at 30 mg/kg, po measured post glucose challenge and measured after 20 hrs post compound dose by oral glucose tolerance test relative to control; assay type: functional, organism-based
[27] = Inhibition of human phosphodiesterase 3 using cAMP substrate after 20 mins by scintillation counting
Rattus norvegicus [28] = assay: Antidiabetic activity in 12 weeks old obese ZDF fa/fa rat assessed as increase in plasma glucose disposal at 30 mg/kg dosed at 4.5 and 0.5 hrs prior to oral glucose challenge by oral glucose tolerance test; assay type: functional, organism-based
Rattus norvegicus [29] = assay: Antihyperglycemic activity in diabetic ZDF fa/fa rat assessed as plasma glucose levels at 5 mg/kg, iv prime dose with continuous infusion at 64 ug/kg/min for 4 days (reference value: 223 +/- 18 mg/dL); assay type: functional
Rattus norvegicus [30] = assay: Antihyperglycemic activity in diabetic ZDF fa/fa rat assessed as plasma glucose levels at 30 mg/kg, po administered as single dose measured after 60 mins (reference value: 500 to 550 mg/dl); assay type: functional
Procedure, shortened: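 Twelve-week-old male ZDF (fa/fa) rats with fasted basal glucose of 500–550 mg/dL, food removed 3–4 h before dosing. A single oral dose was given with vehicle 15% captisol. Plasma glucose and insulin were measured from serial tail-snip bleeds, n = 8/group, mean ± SEM.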

Mus musculus [31] = assay: Antiobesity activity in diabetic […] mouse assessed as improvement in glucose tolerance administered at 30 mg/kg, po measured post glucose challenge by oral glucose tolerance test relative to control; assay type: functional, organism-based
Procedure, shortened: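 ob/ob mice aged 9–10 weeks, 6–8 per group, given an oral glucose tolerance test with oral dosing at −4.5 and −0.5 h (vehicle captisol). Plasma glucose and insulin were measured after the glucose challenge. Values are mean ± SEM.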

Mus musculus [32] = organism: Mus musculus; assay: Antidiabetic activity in streptozotocin-treated mouse fed with high fat diet assessed as reduction in post-challenge glucose AUC; assay type: functional; parameters: scale not given: the % may be the effect or the level left
Procedure, shortened: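 Mice on a high-fat diet with intermittent streptozotocin were dosed orally at −4.5 and −0.5 h before oral glucose challenge. Post-challenge glucose AUC and insulin were measured.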

Mus musculus [33] = assay: Antidiabetic activity in diabetic db/db mouse assessed as reduction in plasma glucose AUC administered orally at 4.5 and 0.5 hrs prior to oral glucose challenge by oral glucose tolerance test; assay type: functional
Procedure, shortened: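 db/db mice, 6–8 per group, fasted ~6 h, dosed orally at 30 mg/kg at −4.5 and −0.5 h before oral glucose challenge. Efficacy is the percent reduction in plasma glucose AUC versus untreated animals. Vehicle was 15% captisol, 1% CMC or pH-adjusted water.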

Vascular endothelial growth factor receptor 1, sequence (P17948 whole entry): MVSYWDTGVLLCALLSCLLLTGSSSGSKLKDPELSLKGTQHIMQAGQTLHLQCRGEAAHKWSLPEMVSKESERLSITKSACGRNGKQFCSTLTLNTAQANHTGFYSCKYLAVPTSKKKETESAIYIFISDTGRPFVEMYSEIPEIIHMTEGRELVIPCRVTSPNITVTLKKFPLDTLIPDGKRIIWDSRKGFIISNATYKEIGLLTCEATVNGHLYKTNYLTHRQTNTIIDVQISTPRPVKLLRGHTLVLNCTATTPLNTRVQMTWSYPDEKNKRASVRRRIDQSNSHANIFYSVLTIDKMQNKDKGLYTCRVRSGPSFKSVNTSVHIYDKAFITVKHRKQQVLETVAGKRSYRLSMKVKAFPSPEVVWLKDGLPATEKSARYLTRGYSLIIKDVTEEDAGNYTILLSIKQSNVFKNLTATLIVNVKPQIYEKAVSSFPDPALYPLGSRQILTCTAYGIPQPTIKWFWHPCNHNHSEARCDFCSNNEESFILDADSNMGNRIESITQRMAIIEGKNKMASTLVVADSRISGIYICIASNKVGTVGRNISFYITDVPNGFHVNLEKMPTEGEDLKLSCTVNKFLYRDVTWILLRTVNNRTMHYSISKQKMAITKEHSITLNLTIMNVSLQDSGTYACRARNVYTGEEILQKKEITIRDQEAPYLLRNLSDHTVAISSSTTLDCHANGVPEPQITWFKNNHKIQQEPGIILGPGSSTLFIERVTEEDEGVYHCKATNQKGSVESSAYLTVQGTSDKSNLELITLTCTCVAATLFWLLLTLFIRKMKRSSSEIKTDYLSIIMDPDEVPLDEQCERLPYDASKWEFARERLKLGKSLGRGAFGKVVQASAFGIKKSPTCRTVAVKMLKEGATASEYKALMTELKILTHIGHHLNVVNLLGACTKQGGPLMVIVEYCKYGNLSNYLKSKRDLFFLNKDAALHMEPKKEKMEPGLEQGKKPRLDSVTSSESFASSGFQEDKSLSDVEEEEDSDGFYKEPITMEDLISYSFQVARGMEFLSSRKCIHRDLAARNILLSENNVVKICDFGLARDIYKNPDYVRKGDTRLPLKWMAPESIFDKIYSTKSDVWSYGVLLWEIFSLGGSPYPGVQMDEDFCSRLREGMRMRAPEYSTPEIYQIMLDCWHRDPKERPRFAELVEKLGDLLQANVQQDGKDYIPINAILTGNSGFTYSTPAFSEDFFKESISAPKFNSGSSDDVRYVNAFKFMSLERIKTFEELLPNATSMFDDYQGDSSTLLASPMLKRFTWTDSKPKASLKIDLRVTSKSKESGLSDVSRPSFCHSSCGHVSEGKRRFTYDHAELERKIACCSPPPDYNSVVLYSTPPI
Vascular endothelial growth factor receptor 2, sequence (P35968 whole entry): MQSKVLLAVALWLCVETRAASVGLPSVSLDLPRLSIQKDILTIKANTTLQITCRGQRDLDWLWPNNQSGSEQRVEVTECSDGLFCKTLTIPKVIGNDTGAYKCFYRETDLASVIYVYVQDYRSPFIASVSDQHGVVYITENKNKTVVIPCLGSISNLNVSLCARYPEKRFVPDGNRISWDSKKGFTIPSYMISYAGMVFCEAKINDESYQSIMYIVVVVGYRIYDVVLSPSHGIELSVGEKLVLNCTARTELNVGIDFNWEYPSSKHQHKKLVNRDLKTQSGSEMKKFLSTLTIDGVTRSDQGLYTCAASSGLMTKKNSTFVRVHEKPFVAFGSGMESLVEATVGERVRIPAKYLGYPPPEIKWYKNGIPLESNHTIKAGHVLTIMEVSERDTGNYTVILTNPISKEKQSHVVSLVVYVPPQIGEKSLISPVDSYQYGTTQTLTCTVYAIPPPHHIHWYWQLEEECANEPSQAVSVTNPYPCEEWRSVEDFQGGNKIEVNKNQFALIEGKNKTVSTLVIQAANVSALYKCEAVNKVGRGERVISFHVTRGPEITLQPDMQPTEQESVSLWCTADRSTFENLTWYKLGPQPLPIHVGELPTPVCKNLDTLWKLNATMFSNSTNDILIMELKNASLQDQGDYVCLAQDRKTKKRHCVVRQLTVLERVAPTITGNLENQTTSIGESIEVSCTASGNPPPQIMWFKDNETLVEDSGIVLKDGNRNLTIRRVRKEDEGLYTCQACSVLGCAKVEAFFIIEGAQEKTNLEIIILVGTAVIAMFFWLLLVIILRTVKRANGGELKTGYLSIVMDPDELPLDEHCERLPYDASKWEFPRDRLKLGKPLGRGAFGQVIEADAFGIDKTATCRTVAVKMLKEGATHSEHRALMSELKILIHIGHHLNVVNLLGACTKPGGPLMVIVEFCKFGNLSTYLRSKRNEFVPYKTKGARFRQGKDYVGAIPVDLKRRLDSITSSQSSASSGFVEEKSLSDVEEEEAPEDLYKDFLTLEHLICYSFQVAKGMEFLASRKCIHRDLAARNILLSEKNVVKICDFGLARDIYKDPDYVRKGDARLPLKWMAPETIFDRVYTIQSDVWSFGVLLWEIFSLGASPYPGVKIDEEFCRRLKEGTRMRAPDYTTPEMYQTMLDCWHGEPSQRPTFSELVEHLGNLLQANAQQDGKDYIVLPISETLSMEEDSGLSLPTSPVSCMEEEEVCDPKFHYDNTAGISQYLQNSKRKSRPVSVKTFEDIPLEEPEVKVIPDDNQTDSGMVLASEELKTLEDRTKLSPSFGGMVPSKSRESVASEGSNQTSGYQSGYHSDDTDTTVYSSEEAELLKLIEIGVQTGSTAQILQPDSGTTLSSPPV
Fibroblast growth factor receptor 1, sequence (P11362 whole entry): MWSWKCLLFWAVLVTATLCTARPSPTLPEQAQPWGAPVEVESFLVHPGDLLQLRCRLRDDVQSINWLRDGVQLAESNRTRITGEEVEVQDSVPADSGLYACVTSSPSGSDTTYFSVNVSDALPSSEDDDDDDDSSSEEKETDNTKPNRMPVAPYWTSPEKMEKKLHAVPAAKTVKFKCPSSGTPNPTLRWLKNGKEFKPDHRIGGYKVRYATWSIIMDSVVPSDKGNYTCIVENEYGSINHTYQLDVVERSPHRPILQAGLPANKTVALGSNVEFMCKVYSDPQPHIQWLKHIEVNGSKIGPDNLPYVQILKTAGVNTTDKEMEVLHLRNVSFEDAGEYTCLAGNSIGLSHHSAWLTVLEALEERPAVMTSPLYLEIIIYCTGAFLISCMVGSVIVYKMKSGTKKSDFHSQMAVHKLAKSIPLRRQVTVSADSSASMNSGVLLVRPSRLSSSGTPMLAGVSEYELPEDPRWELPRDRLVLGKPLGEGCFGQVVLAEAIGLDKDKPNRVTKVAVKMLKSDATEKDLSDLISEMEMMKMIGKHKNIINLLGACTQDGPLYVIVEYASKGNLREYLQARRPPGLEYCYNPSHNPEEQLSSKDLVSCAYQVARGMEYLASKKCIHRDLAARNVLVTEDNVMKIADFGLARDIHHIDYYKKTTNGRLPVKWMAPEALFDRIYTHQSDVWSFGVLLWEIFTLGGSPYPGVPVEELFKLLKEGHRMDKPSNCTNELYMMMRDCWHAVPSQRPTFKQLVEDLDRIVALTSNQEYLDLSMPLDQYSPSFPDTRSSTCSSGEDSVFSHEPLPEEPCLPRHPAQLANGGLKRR
RAC-alpha serine/threonine-protein kinase, sequence (P31749 whole entry): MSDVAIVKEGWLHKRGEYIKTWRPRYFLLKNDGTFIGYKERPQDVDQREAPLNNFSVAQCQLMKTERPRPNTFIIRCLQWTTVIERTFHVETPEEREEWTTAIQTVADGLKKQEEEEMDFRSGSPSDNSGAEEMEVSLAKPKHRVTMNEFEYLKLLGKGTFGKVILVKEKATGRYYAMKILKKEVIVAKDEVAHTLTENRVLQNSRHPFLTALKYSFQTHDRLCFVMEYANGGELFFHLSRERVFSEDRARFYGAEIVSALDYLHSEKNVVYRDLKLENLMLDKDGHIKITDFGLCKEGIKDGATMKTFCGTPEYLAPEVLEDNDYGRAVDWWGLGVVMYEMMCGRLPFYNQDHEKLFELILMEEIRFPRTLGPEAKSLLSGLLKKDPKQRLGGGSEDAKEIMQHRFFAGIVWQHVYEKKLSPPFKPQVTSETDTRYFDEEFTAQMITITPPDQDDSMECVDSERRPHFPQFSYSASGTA
Casein kinase I isoform epsilon, sequence (P49674 whole entry, canonical isoform): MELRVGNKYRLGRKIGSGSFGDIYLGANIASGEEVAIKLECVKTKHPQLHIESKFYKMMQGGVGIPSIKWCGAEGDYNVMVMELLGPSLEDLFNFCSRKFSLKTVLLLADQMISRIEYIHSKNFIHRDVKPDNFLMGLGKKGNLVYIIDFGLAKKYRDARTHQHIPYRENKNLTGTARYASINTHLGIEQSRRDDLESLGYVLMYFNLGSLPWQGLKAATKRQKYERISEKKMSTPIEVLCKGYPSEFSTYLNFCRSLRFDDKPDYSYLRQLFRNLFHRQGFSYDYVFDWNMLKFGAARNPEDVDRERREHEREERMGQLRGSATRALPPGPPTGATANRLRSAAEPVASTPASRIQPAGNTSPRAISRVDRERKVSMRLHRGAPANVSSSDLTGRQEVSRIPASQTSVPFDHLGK
Glycogen synthase kinase-3 alpha, sequence (P49840 whole entry): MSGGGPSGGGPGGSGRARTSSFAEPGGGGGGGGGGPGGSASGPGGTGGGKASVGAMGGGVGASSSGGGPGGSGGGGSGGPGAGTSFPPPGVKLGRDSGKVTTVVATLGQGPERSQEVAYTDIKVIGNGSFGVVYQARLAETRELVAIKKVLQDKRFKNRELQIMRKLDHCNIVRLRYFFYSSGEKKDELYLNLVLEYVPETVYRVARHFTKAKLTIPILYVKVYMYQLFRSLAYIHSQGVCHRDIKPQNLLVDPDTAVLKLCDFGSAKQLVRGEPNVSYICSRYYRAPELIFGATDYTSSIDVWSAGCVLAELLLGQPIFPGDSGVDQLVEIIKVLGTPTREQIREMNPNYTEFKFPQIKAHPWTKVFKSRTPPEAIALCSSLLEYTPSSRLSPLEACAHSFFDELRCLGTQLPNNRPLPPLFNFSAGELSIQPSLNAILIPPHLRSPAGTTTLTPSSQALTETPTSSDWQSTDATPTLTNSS

Nc1nc(NCCNc2ncc(-n3ccnc3)c(-c3ccc(Cl)cc3Cl)n2)ccc1[N+](=O)[O-]
IC50 [1]: > 2 µM
IC50 [2]: > 10 µM
IC50 [3]: 0.007 µM
IC50 [4]: > 10 µM
IC50 [5]: 0.001 µM
IC50 [6]: > 5 µM
IC50 [7]: 4 µM
IC50 [8]: > 2 µM
IC50 (Angiopoietin-1 receptor): > 5 µM
IC50 [9]: > 5 µM
concentration at 20 min ([10]; in vivo): 7000 ng/mL
IC50 [11]: > 1 µM
IC50 (Insulin receptor): > 2 µM
EC50 [12]: 0.08 µM
IC50 [13]: > 10 µM
IC50 [14]: > 5 µM
IC50 [15]: 0.0006 µM
EC50 [16]: 0.1 µM
IC50 [17]: > 5 µM

Nc1nc(NCCNc2ncc(-c3ncc[nH]3)c(-c3ccc(Cl)cc3Cl)n2)ccc1[N+](=O)[O-]
IC50 [1]: > 10 µM
IC50 [2]: > 10 µM
IC50 [3]: 0.0271 µM
IC50 [4]: > 10 µM
IC50 [5]: 0.001 µM
IC50 [6]: > 5 µM
IC50 [7]: > 10 µM
IC50 [8]: > 5 µM
Activity (Rattus norvegicus [18]): 29%
half-life [19]: > 30 min
IC50 (Angiopoietin-1 receptor): > 25 µM
half-life [20]: > 30 min
IC50 [9]: > 10 µM
concentration at 20 min ([10]; plasma): 19000 ng/mL
IC50 [21]: > 10 µM
bioavailability [22]: 6%
IC50 [23]: > 10 µM
IC50 [11]: > 5 µM
half-life [24]: 46 min
EC50 [12]: 0.26 µM
IC50 [13]: > 10 µM
IC50 [14]: > 10 µM
IC50 [15]: 0.0006 µM
IC50 [25]: > 10 µM
IC50 [17]: > 5 µM

Cc1cnc(-c2cnc(NCCNc3ccc(C#N)cn3)nc2-c2ccc(Cl)cc2Cl)[nH]1 [LADUVIGLUSIB]
IC50 [4]: > 10 µM
IC50 [5]: 0.005 µM
IC50 [6]: > 10 µM
Activity (Mus musculus [26]): Active
Activity (Rattus norvegicus [18]): 38%
Ki [27]: 8.3 µM
Activity (Rattus norvegicus [28]): Active
EC50 [12]: 0.77 µM
Activity (Rattus norvegicus [29]): 116 mg/dL
Activity (Rattus norvegicus [30]): >=150 mg/dl
Activity (Mus musculus [31]): Active
Activity (Mus musculus [32]): 53%
Activity (Mus musculus [33]): Dose-dependent effect
IC50 [25]: > 10 µM
